We go through 9 compounds from ChEMBL document CHEMBL3297691, “Development and bioorthogonal activation of palladium-labile prodrugs of gemcitabine” (J Med Chem, 2014).

The species named for data set [1] is Danio rerio. In words: Prodrug conversion in zebrafish yolk assessed as formation of rhodamine 110 at 5 uM after 24 hrs by fluorescence microscopic analysis in presence of palladium-resins. Conditions: in vivo.
The nature of data set [2]: Cytotoxicity against human MIAPaCa2 cells after 4 days by PrestoBlue assay. Conditions: MIA PaCa-2, 96 h.
Data set [3] is described as follows: Cytotoxicity against human BxPC3 cells after 5 days by PrestoBlue assay. The data set is classed as functional, cell-based. The conditions noted are these: BXPC-3, 96 h, in the assay text read “4 days” for “5 days”.
The subject of data set [4] is BXPC-3. Put plainly: Cytotoxicity against human BxPC3 cells at 100 nM after 5 days by PrestoBlue assay in presence of palladium-resins. The class given is functional, cell-based. Summed up: (§1)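 BxPC-3 (RPMI; 2,500 cells/well) or Mia PaCa-2 (DMEM; 1,000 cells/well) in 10% FBS and 2 mM L-glutamine were grown 48 h, then given fresh medium with compound (3, 10, 30, 100, 300 nM), with or without Pd0-resins (0.67 mg/mL), in 0.1% DMSO. After 5 days at 37 °C and 5% CO2, PrestoBlue (10% v/v) was added for 60 min; fluorescence ex 540/em 590 nm, normalized to DMSO wells; n = 3.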

Data set [5] concerns BXPC-3. In words: Cytotoxicity against human BxPC3 cells at 30 nM up to 120 hrs by IncuCyte ZOOM analysis. The data set is classed as functional, cell-based. Summed up: (§2)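 BxPC-3 cells in RPMI with 10% FBS and 2 mM L-glutamine were treated once at 30 nM. Wells were imaged every 3 h for 5 d (120 h) by IncuCyte ZOOM inside the incubator (37 °C, 5% CO2). Confluence came from image analysis; n = 3, ± SD.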

Data set [6] concerns BXPC-3. Put plainly: Cytotoxicity against human BxPC3 cells at 10 to 100 nM after 5 days by PrestoBlue assay in presence of palladium-resins. The class given is functional, cell-based. The method, boiled down:
as §1

Data set [7] in a line: Prodrug conversion in phosphate buffered saline assessed as formation of gemcitabine at 100 uM after 24 hrs by HPLC analysis in presence of palladium-resins. The class given is physicochemical. Conditions: buffer. Summed up:
(§3)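 Prodrug at 100 μM in PBS (300 mOsm/kg, pH 7.4) was shaken at 1400 rpm and 37 °C with Pd0-resins (1 mg/mL, 4.4% w/w Pd; [Pd0] 400 μM). Samples were taken at 0, 6 and 24 h for reverse-phase HPLC with UV at 280 nm: water/acetonitrile with 0.1% formic acid, 95:5 to 5:95 over 3 min.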

Data set [8] can be described thus: Cytotoxicity against human MIAPaCa2 cells after 5 days by PrestoBlue assay. The data set is classed as functional, cell-based. The conditions noted are these: MIA PaCa-2, 96 h, in the assay text read “4 days” for “5 days”.
Data set [9] has as its system MIA PaCa-2. In words: Cytotoxicity against human MIAPaCa2 cells at 30 to 300 nM after 5 days by PrestoBlue assay in presence of palladium-resins. The data set is classed as functional, cell-based. Summed up: as §1
The nature of data set [10]: Cytotoxicity against human BxPC3 cells at 10 to 100 nM after 5 days by PrestoBlue assay. The class given is cell-based. Conditions: bxpc-3, 120 h, 0.1 µM. Summed up:
as §1

The nature of data set [11]: Prodrug conversion in phosphate buffered saline assessed as half life of formation of gemcitabine at 100 uM by HPLC analysis in presence of palladium-resins. The class given is physicochemical. Conditions: buffer.
A short description of data set [12]: Cytotoxicity against human MIAPaCa2 cells at 30 to 300 nM after 5 days by PrestoBlue assay. The data set is classed as cell-based. Conditions: mia paca-2, 120 h, 0.3 µM. Summed up:
as §1

Data set [13] can be described thus: Toxicity in human BxPC3 cells assessed as cell growth at 30 nM up to 120 hrs by IncuCyte ZOOM analysis. Conditions: bxpc-3, 120 h, 0.03 µM. The data set is classed as cell-based. The method, boiled down:
as §2

A short description of data set [14]: Toxicity in human MIAPaCa2 cells assessed as induction of DNA damage by measuring phosphorylated gamma-H2AX level at 300 nM after 24 hrs by immunofluorescence analysis in presence of palladium-resins. The data set is classed as cell-based. The conditions noted are these: mia paca-2, 24 h, 0.3 µM. Summed up:
(§4)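 Mia PaCa-2 cells (2,000/well, DMEM) were grown 48 h, then treated 24 h at 300 nM in 0.1% DMSO, with or without Pd0-resins (0.67 mg/mL). The prodrug–resin mix was preincubated 24 h at 37 °C before addition. Cells were fixed in 4% paraformaldehyde and permeabilized with 0.1% Triton X-100. Staining used rabbit anti-phospho-H2AX Ser139 (1:400, 1 h, RT), then Alexa 488 secondary, Hoechst and phalloidin. Imaged by confocal microscopy.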

Data set [15] is described as follows: Toxicity in human MIAPaCa2 cells assessed as induction of DNA damage by measuring phosphorylated gamma-H2AX level at 300 nM after 24 hrs by immunofluorescence analysis. The data set is classed as cell-based. The conditions noted are these: mia paca-2, 24 h, 0.3 µM. The method, boiled down: as §4
The nature of data set [16]: Prodrug conversion in phosphate buffered saline assessed as compound retention time at 100 uM after 6 to 24 hrs by HPLC analysis in presence of palladium-resins. The class given is physicochemical. The conditions noted are these: buffer. The method, boiled down:
as §3

Data set [17] can be described thus: Cytotoxicity against human BxPC3 cells after 4 days by PrestoBlue assay. Conditions: BXPC-3, 96 h.
A short description of data set [18]: Prodrug conversion in phosphate buffered saline assessed as gemcitabine retention time at 100 uM after 6 to 24 hrs by HPLC analysis in presence of palladium-resins. The data set is classed as physicochemical. Conditions: buffer. Summed up: as §3

Calls of active or inactive are those of the source. No cut-off for these calls is given here.

Consider `C#CCOC(=O)Nc1ccc2c(c1)Oc1cc(NC(=O)OCC#C)ccc1C21OC(=O)c2ccccc21`, for which, in data set [1], the Drug metabolism entry was “metabolite_detected”.

As usually defined, the EC50 is the concentration at which the effect is half-maximal. The low end stands for a more potent agent, the high end for a less potent agent. In the case of `C#CCOC(=O)OC[C@H]1O[C@H](n2ccc(N)nc2=O)C(F)(F)[C@@H]1O`, the EC50 was found to be 45 nM in data set [2] and 13 nM in data set [3].

`C#CCOC(=O)Nc1ccn([C@H]2O[C@H](CO)[C@@H](O)C2(F)F)c(=O)n1`: the result in data set [4], in data set [5], in data set [6] and in [9] was Active. Moreover, the Drug metabolism entry in data set [7] is reported as “Active”. For the same compound, the EC50 in data set [8] was determined as 1400 nM; in [3] it was 237 nM. Also, the Activity entry was “Non-toxic” in data set [10]; “Non-toxic” in data set [12]; 100% in [13]; “Toxic” in data set [14]; “Non-toxic” in [15]. The t1/2 in data set [11] is below 6 h. In addition, the Retention_time in [16] is on record as 2.45 min.

Take `Nc1ccn([C@H]2O[C@H](COC(=O)OCc3ccccc3)[C@@H](O)C2(F)F)c(=O)n1`: the figures for the EC50 in data set [8] and in [3] were 29 nM and 12 nM, respectively.

As for `C=CCOC(=O)Nc1ccn(C2O[C@H](CO)[C@@H](O)C2(F)F)c(=O)n1` (single isomer, unassigned), the result in data set [4], in data set [5], in data set [6] and in data set [9] was Active. For the same compound, the Drug metabolism result in data set [7] was “Active”. For the same compound, the EC50 was 900 nM in [8] and 335 nM in data set [17]. Further, the results for the Activity entry in data set [10], in data set [12] and in [13] were “Non-toxic”, “Non-toxic” and 100%, respectively. Besides, the Retention_time in data set [16] came to 2.56 min.

For the compound `O=C(Nc1ccc2c(c1)Oc1cc(NC(=O)OCc3ccccc3)ccc1C21OC(=O)c2ccccc21)OCc1ccccc1`, in data set [1], the Drug metabolism entry was “metabolite_notdetected”.

In the case of `O=C(Nc1ccn([C@H]2O[C@H](CO)[C@@H](O)C2(F)F)c(=O)n1)OCc1ccccc1`, in data set [4], the result was inactive. For the same compound, the EC50 came to 94 nM in [8] and 253 nM in data set [17]. Moreover, the Retention_time in data set [16] is reported as 2.96 min.

For `C=CCOC(=O)OC[C@H]1O[C@H](n2ccc(N)nc2=O)C(F)(F)[C@@H]1O`, the EC50 in [8] came to 27 nM; in data set [3] it was 22 nM.

On to `Nc1ccn([C@@H]2O[C@H](CO)[C@@H](O)C2(F)F)c(=O)n1` [GEMCITABINE], for which the results for the EC50 in [8] and in [3] were 2000 nM and 10 nM, respectively. For the same compound, in [18], the Retention_time is reported as 0.93 min.
